Assay results reported in PMC7825275 (Cancer chemotherapy and pharmacology, 2019).

System: patients with advanced solid tumors
Assay: Toxicity by grade
Format: in vivo, human
Outline: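 Adverse events were tabulated descriptively as maximum grade in three groups: the chemotherapy-only lead-in cycle, the first veliparib-containing cycle, and all cycles. CBC and serum chemistry including liver function tests were drawn weekly during cycles 1–2, then at the start of every cycle. Veliparib was oral, twice daily on days 1–7; carboplatin/paclitaxel were IV every 21 days.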

[1] = first cycle including veliparib with carboplatin and paclitaxel, n=73
[2] = veliparib with carboplatin and paclitaxel

C[C@]1(c2nc3c(C(N)=O)cccc3[nH]2)CCCN1 [veliparib]
17 (23) number of patients (%): White blood cell decreased, Grade 3 [1]
57%: neutropenia, frequency during the DLT assessment period [2]
19%: neutropenia highest grade 3, DLT assessment period [2]
0 number of patients (%): Non-cardiac chest pain, Grade 2 [1] | Non-cardiac chest pain, Grade 3 [1] | Non-cardiac chest pain, Grade 4 [1] | Paresthesia, Grade 2 [1] | Paresthesia, Grade 3 [1] | Paresthesia, Grade 4 [1] | Peripheral sensory neuropathy, Grade 2 [1] | Peripheral sensory neuropathy, Grade 3 [1] | Peripheral sensory neuropathy, Grade 4 [1] | Platelet count decreased, Grade 4 [1] | Presyncope, Grade 1 [1] | Presyncope, Grade 2 [1] | Presyncope, Grade 4 [1] | Pruritus, Grade 2 [1] | Pruritus, Grade 3 [1] | Pruritus, Grade 4 [1] | Purpura, Grade 2 [1] | Purpura, Grade 3 [1] | Purpura, Grade 4 [1] | Rash maculopapular, Grade 2 [1] | Rash maculopapular, Grade 3 [1] | Rash maculopapular, Grade 4 [1] | Sepsis, Grade 1 [1] | Sepsis, Grade 2 [1] | Sepsis, Grade 3 [1] | Sinus disorder, Grade 2 [1] | Sinus disorder, Grade 3 [1] | Sinus disorder, Grade 4 [1] | Tremor, Grade 2 [1] | Tremor, Grade 3 [1] | Tremor, Grade 4 [1] | Upper respiratory infection, Grade 1 [1] | Upper respiratory infection, Grade 3 [1] | Upper respiratory infection, Grade 4 [1] | Vomiting, Grade 3 [1] | Vomiting, Grade 4 [1] | Weight loss, Grade 2 [1] | Weight loss, Grade 3 [1] | Weight loss, Grade 4 [1]
14 (19) number of patients (%): White blood cell decreased, Grade 2 [1]
9 (12) number of patients (%): Vomiting, Any Grade [1]
3 (4) number of patients (%): Pruritus, Any Grade [1] | Pruritus, Grade 1 [1] | White blood cell decreased, Grade 4 [1]
6 (8) number of patients (%): White blood cell decreased, Grade 1 [1]
31%: neutropenia highest grade 4, DLT assessment period [2]
2 (3) number of patients (%): Platelet count decreased, Grade 2 [1] | Rash maculopapular, Any Grade [1] | Rash maculopapular, Grade 1 [1] | Sepsis, Any Grade [1] | Sepsis, Grade 4 [1] | Vomiting, Grade 2 [1] | Weight loss, Any Grade [1] | Weight loss, Grade 1 [1]
7 (10) number of patients (%): Peripheral sensory neuropathy, Any Grade [1] | Peripheral sensory neuropathy, Grade 1 [1] | Platelet count decreased, Grade 1 [1] | Vomiting, Grade 1 [1]
13 (18) number of patients (%): Platelet count decreased, Any Grade [1]
7 patients: Febrile neutropenia or grade 3-4 neutropenia lasting more than 7 days (total across the dose levels)
4 (5) number of patients (%): Platelet count decreased, Grade 3 [1]
40 (55) number of patients (%): White blood cell decreased, Any Grade [1]
23 (31) number of patients (%): Neutrophil count decreased, Grade 4 [1]
1 (1) number of patients (%): Non-cardiac chest pain, Any Grade [1] | Non-cardiac chest pain, Grade 1 [1] | Paresthesia, Any Grade [1] | Paresthesia, Grade 1 [1] | Presyncope, Any Grade [1] | Presyncope, Grade 3 [1] | Purpura, Any Grade [1] | Purpura, Grade 1 [1] | Sinus disorder, Any Grade [1] | Sinus disorder, Grade 1 [1] | Tremor, Any Grade [1] | Tremor, Grade 1 [1] | Upper respiratory infection, Any Grade [1] | Upper respiratory infection, Grade 2 [1]
